Calls of active or inactive are those of the source. No cut-off for these calls is given here.

From ChEMBL document CHEMBL4706701, “Synthesis and biological activity of selenopsammaplin A and its analogues as antitumor agents with DOT1L inhibitory activity” (Bioorg Med Chem, 2021) come the findings set out here.

In assay [1] the test system is MCF-10A. Kind of assay: Cytotoxicity against human MCF-10A cells assessed as reduction in cell viability by SRB assay. It counts as cell-based. The gist of the method: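 Cells seeded in 96-well plates and exposed to compounds for the stated times. Zero-day controls were incubated 30 min. Cells were fixed and stained with 0.4% SRB in 1% acetic acid, and bound dye was dissolved in 10 mM Tris (pH 10.0). A515 was read, and IC50 was calculated by non-linear regression.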

Assay [2] has as its system MDA-MB-231. Kind of assay: Up regulation of CDH1 mRNA expression in human MDA-MB-231 cells at 50 to 200 nM measured after 24 hrs by RT-PCR analysis. It counts as functional, cell-based. The note with it: dose 50-200 nM.
Assay [3] concerns MDA-MB-231. As to the kind of experiment: Antimetastatic activity against human MDA-MB-231 cells xenografted in BALB/c nu mouse assessed as reduction in metastatic cells in lung tissue at 5 to 15 mg/kg, ip administered thrice per week for 38 days measured 1 week post last dose by H and E staining based immunohistochemical analysis. Format: functional, organism-based. The note with it: dose 5-15 mg/kg, time 45.0 day. The gist of the method:
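Tumors and lungs from orthotopic MDA-MB-231/Luc nude mice (ip dosing three times weekly, 38 days) fixed in 4% PFA, paraffin-embedded, sectioned, antigen-retrieved. Lungs H&E-stained for metastatic cells; tumor sections immunostained for Ki67, H3K79me2, E-cadherin, vimentin with HRP detection, hematoxylin counterstain, imaged at 200×.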

In assay [4] the test system is MDA-MB-231. Kind of assay: Antitumor activity against human MDA-MB-231 cells xenografted in ip dosed BALB/c nu mouse assessed as down regulation of H3K79me2 expression in tumor tissue administered thrice per week for 38 days measured 1 week post last dose by Western blot analysis. Format: functional, organism-based. The note with it: dose 5-15 mg/kg, time 45.0 day. In a few lines:
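Frozen tumor portions from the orthotopic MDA-MB-231 nude mouse study homogenized in complete lysis buffer; protein by Bradford assay. Western blotting for H3K79me2, E-cadherin and vimentin, β-actin internal control, band intensities semi-quantified; three separate experiments.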

With `O=C(NCC[Se][Se]CCNC(=O)/C(Cc1ccccc1)=N/O)/C(Cc1ccccc1)=N/O`, the IC50 in assay [1] was determined as 18.1 µM. Besides, the result in assay [2] and in assay [3] was Active. The Activity entry in assay [4] is “Dose-dependent effect”.
